In ChEMBL document CHEMBL1671633 (Antimicrob Agents Chemother, 2008):

Tests used:
[1] = test system: Homo sapiens; assay: Ratio of AUC (0 to 48 hrs) in healthy human at 900 mg, po thrice weekly measured on day 19 post compound dose to AUC (0 to 48 hrs) in healthy human at 900 mg, po administered as a single dose measured on day 5 post compound dose; type: ADME, organism-based; conditions: in vivo
In short: (§1)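 Healthy volunteers took oral RPT 900 mg thrice weekly, alongside MXF 400 mg daily, after a 750-kcal breakfast. Plasma was sampled over 48 h after the first RPT dose (day 5) and over 72 h after the seventh dose (day 19). RPT was measured by validated HPLC-UV with a trimipramine internal standard. Parameters were derived noncompartmentally, with AUC over 48 h, and compared as day 19/day 5 geometric mean ratios with 90% CI.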

[2] = test system: Homo sapiens; assay: Ratio of Tmax in healthy human at 900 mg, po thrice weekly measured on day 19 post compound dose to Tmax in healthy human at 900 mg, po administered as a single dose measured on day 5; conditions: in vivo
[3] = Cmax in healthy human at 900 mg, po administered as a single dose measured on day 5 post compound dose by HPLC; type: ADME, organism-based; parameters: dose 900 mg, route oral; conditions: in vivo
In short: (§2)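 Blood was drawn predose and at 2, 4, 6, 8, 10, 12, 24, 34 and 48 h after the first dose (day 5), and again on day 19 after 7 thrice-weekly doses (72-h sampling). Rifapentine and 25-desacetyl-rifapentine were measured by validated HPLC-UV with trimipramine as internal standard. Parameters came from noncompartmental analysis, with AUC truncated at 48 h.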

[4] = test system: Homo sapiens; assay: Ratio of Apparent oral clearance in healthy human at 900 mg, po thrice weekly measured on day 19 post compound dose to Apparent oral clearance in healthy human at 900 mg, po administered as a single dose measured on day 5; conditions: in vivo
[5] = Half life in healthy human at 900 mg, po thrice weekly measured on day 19 post compound dose by HPLC; type: ADME, organism-based; conditions: in vivo; in short: as §2
[6] = AUC (0 to 48 hrs) in healthy human at 900 mg, po administered as a single dose measured on day 5 post compound dose by HPLC; type: ADME, organism-based; parameters: time < 48 hr, dose 900 mg, route oral; conditions: plasma; in short: as §2
[7] = Apparent oral clearance in healthy human at 900 mg, po administered as a single dose measured on day 5 post compound dose by HPLC; type: ADME, organism-based; conditions: in vivo; in short: as §2
[8] = Tmax in healthy human at 900 mg, po administered as a single dose measured on day 5 post compound dose by HPLC; type: ADME, organism-based; conditions: in vivo; in short: as §1
[9] = Apparent oral clearance in healthy human at 900 mg, po thrice weekly measured on day 19 post compound dose by HPLC; type: ADME, organism-based; conditions: in vivo; in short: as §2
[10] = test system: Homo sapiens; assay: Ratio of Half life in healthy human at 900 mg, po thrice weekly measured on day 19 post compound dose to Half life in healthy human at 900 mg, po administered as a single dose measured on day 5; conditions: in vivo
[11] = AUC (0 to 48 hrs) in healthy human at 900 mg, po thrice weekly measured on day 19 post compound dose by HPLC; type: ADME, organism-based; parameters: time < 48 hr, dose 900 mg, route oral; conditions: plasma; in short: as §2
[12] = test system: Homo sapiens; assay: Volume of distribution in healthy human at 900 mg, po administered as a single dose measured on day 5 post compound dose by HPLC; type: ADME, organism-based; conditions: in vivo; in short: as §2
[13] = Cmax in healthy human at 900 mg, po thrice weekly measured on day 19 post compound dose by HPLC; type: ADME, organism-based; parameters: dose 900 mg, route oral; conditions: in vivo; in short: as §2
[14] = test system: Homo sapiens; assay: Ratio of Cmax in healthy human at 900 mg, po thrice weekly measured on day 19 post compound dose to Cmax in healthy human at 900 mg, po administered as a single dose measured on day 5; conditions: in vivo
[15] = test system: Homo sapiens; assay: Volume of distribution in healthy human at 900 mg, po thrice weekly measured on day 19 post compound dose by HPLC; type: ADME, organism-based; conditions: in vivo; in short: as §2
[16] = Half life in healthy human at 900 mg, po administered as a single dose measured on day 5 post compound dose by HPLC; type: ADME, organism-based; conditions: in vivo; in short: as §2
[17] = Tmax in healthy human at 900 mg, po thrice weekly measured on day 19 post compound dose by HPLC; type: ADME, organism-based; conditions: in vivo; in short: as §1
[18] = test system: Homo sapiens; assay: Ratio of Volume of distribution in healthy human at 900 mg, po thrice weekly measured on day 19 post compound dose to Volume of distribution in healthy human at 900 mg, po administered as a single dose measured on day 5; conditions: in vivo
[19] = Tmax in healthy human at 400 mg, po qd measured on day 4 by HPLC; type: ADME, organism-based; conditions: in vivo
In short: (§3)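 Healthy volunteers took oral MXF 400 mg once daily with a continental breakfast (750 kcal, 20% fat). Sampling was on day 4 (after four doses, MXF alone) or on day 19 (with 900 mg RPT thrice weekly added from day 5; 72-h sampling). Plasma MXF was measured by validated HPLC with fluorescence detection (standard curve 0.20–15 µg/ml). Tmax was derived noncompartmentally.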

[20] = AUC (0 to 24 hrs ) in healthy human at 400 mg, po qd coadministered with 900 mg, po thrice weekly of rifapentine on day 5 post compound dose measured on day 19 post compound dose by HPLC; type: ADME, organism-based; parameters: time < 24 hr, dose 400 mg, route oral; conditions: plasma
[21] = Tmax in healthy human at 400 mg, po qd coadministered with 900 mg, po thrice weekly of rifapentine on day 5 post compound dose measured on day 19 post compound dose by HPLC; type: ADME, organism-based; conditions: in vivo; in short: as §3
[22] = test system: Homo sapiens; assay: AUC (0 to 48 hrs) in healthy human assessed as 25-desacetyl-rifapentine level at 900 mg, po administered as a single dose measured on day 5 post compound dose by HPLC; type: ADME, organism-based, Plasma; parameters: dose 900 mg, time < 48 hr, route oral; conditions: in vivo; in short: as §2
[23] = test system: Homo sapiens; assay: Toxicity in healthy human assessed as incidence of adverse events at 400 mg, po qd coadministered with 900 mg, po thrice weekly of rifapentine on day 5 post compound dose measured on day 19 post compound dose; type: organism-based; conditions: in vivo
In short: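 Doses were given after a continental breakfast, with no other medications, alcohol or smoking allowed. Adherence was tracked by pill counts and medication diaries, and adverse events were recorded during and after dosing.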

[24] = AUC (0 to 24 hrs ) in healthy human at 400 mg, po qd measured on day 4 by HPLC; type: ADME, organism-based; parameters: time < 24 hr, dose 400 mg, route oral; conditions: plasma
[25] = test system: Homo sapiens; assay: AUC (0 to 48 hrs) in healthy human assessed as 25-desacetyl-rifapentine level at 900 mg, po thrice weekly measured on day 19 post compound dose by HPLC; type: ADME, organism-based, Plasma; parameters: dose 900 mg, time < 48 hr, route oral; conditions: in vivo; in short: as §2
[26] = Cmax in healthy human at 400 mg, po qd coadministered with 900 mg, po thrice weekly of rifapentine on day 5 post compound dose measured on day 19 post compound dose by HPLC; type: ADME, organism-based; parameters: dose 400 mg, route oral; conditions: in vivo
[27] = test system: Homo sapiens; assay: Tmax in healthy human assessed as 25-desacetyl-rifapentine level at 900 mg, po administered as a single dose measured on day 5 post compound dose by HPLC; type: ADME, organism-based; conditions: in vivo
In short: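 Healthy volunteers took a single oral 900 mg rifapentine dose on day 5, after a continental breakfast (750 kcal, 20% fat), alongside ongoing 400 mg daily MXF. Plasma was sampled predose and at 2, 4, 6, 8, 10, 12, 24, 34 and 48 h. 25-desacetyl-RPT was measured by validated HPLC with UV detection and trimipramine internal standard. Tmax was derived noncompartmentally.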

With `CO[C@H]1/C=C/O[C@@]2(C)Oc3c(C)c(O)c4c(O)c(c(/C=N/N5CCN(C6CCCC6)CC5)c(O)c4c3C2=O)NC(=O)/C(C)=C\C=C\[C@H](C)[C@H](O)[C@@H](C)[C@@H](O)[C@@H](C)[C@H](OC(C)=O)[C@@H]1C` [RIFAPENTINE] the “Ratio AUC” value [1] was 0.8, the Ratio [2] was 0.93 and the Cmax [3] was 21900 ng/mL. For the same molecule, the Ratio [4] was 1.36, the half-life [5] was 14.8 h and the AUC(0-t) at 48 h [6] was 513 µg·h/mL. It also gave a CL/F [7] of 26.5 mL/min, a Tmax [8] of 5.08 h and a CL/F [9] of 36.2 mL/min. For the same molecule, the Ratio [10] was 0.78, the AUC at 48 h [11] was 410 µg·h/mL and the Vd [12] was 40.7 L. The Cmax [13] was 21200 ng/mL, the Ratio [14] was 0.96 and the Vd [15] was 43.7 L. It also gave a half-life [16] of 18.5 h, a Tmax [17] of 4.77 h and a Ratio [18] of 1.07.

Work on `COc1c(N2C[C@@H]3CCCN[C@@H]3C2)c(F)cc2c(=O)c(C(=O)O)cn(C3CC3)c12` [MOXIFLOXACIN] yielded a Tmax [19] of 2.37 h, an AUC at 24 h [20] of 34.4 µg·h/mL and a Tmax [21] of 2.6 h. For the same molecule, the AUC [22] was 461.7 µg·h/mL, the Activity [23] was “Non-toxic” and the AUC at 24 h [24] was 41.9 µg·h/mL. The AUC [25] was 369.9 µg·h/mL, the Cmax [26] was 3330 ng/mL and the Tmax [27] was 24.9 h.
